Experimental data of several laboratories.

The clearance of CC(C)(C)c1ccc(O)c(CN(Cc2cc(C(C)(C)C)ccc2O)C2CCC(NC(N)=O)CC2)c1 (stereo not shown) is reported as 15.7 mL/min/kg (male C57BL/6 mouse; plasma; intraperitoneal; 5 mg/kg; single dose).
O=C(NCCN1CCCC1)c1cc(-c2ccc(CN3CCOCC3)cc2)nc2ccc(F)cc12 gave a Cmax of 27 ng/mL (male beagle dog; blood; oral; 3 mg/kg).
The clearance of C#Cc1cnc2nc(O)n(C(CC)CC)c2n1 is reported as 4.3 mL/min/kg (male beagle dog; plasma; intravenous; 1 mg/kg).
For CC(C)(Nc1nc(-c2ccccn2)nc2ccccc12)c1ccccn1, the C0 was 1800 ng/mL (female BALB/c mouse; plasma; intravenous; 1 mg/kg).
CCn1c(=O)c(-c2cc(NC(=O)Nc3ccccc3)c(F)cc2Br)cc2cnc(NC)cc21 gave a CL/F of 21 mL/min/kg (beagle dog; plasma; oral; 5 mg/kg; single dose).
COc1cc2c3c(n(CCCN4CCOCC4)c(=O)c2cc1OC)-c1cc2c(cc1C3=O)OCO2 has a Cmax of 547 ng/mL (female beagle dog; plasma; intravenous; 100 mg/m²; infusion).
The C0 of CCc1cc(OC)c2nccc(N3CCc4c(cc(Cn5ccnc5)cc4-c4cn(C)nc4C(F)(F)F)C3=O)c2c1 is reported as 4310 ng/mL (male CD-1 mouse; plasma; intravenous; 3 mg/kg).
COc1ccc(C(O)COc2ccc(-c3csc(-c4ccc(OCC(O)c5ccc(OC)c(OC)c5)cc4)n3)cc2)cc1OC (stereo not shown) has a C0 of 5280 ng/mL (C57BL/6 mouse; plasma; intravenous; 3 mg/kg).
For CNC(=O)c1cc(OC)cc2c(N3CCc4c(cc(Cn5ccnc5)cc4-c4cn(C)nc4C(F)(F)F)C3=O)ccnc12, the C0 was 8370 ng/mL (male CD-1 mouse; plasma; intravenous; 3 mg/kg).
For COCc1nn(Cc2ccc(Cn3ccccc3=O)cc2)cc1C(=O)NCc1c(F)ccc(OC)c1F, the Cmax was 163 ng/mL (male beagle dog; plasma; oral; 1 mg/kg).
The Tmax of CCc1cc(C(=O)NC)c2nccc(N3CCc4c(cc(Cn5ccnc5)cc4-c4cn(C)nc4C(F)(F)F)C3=O)c2c1 is reported as 1.3 h (male Sprague-Dawley rat; plasma; oral; 100 mg/kg; single dose).
With CC[C@@H]1CN(C(=O)NCC(F)(F)F)C[C@@H]1c1cnc2cnc3[nH]ccc3n12 the Cmax was 89.4 ng/mL (beagle dog; plasma; oral; 1 mg/kg; single dose).
With C=CC(=O)N1CC2CC(n3nc(-c4ccc(C(=O)Nc5ccccn5)cc4)c4c(N)ncnc43)CC2C1 (stereo not shown) the Tmax was 4 h (male Wistar rat; plasma; oral; 100 mg/kg).
For Cc1ccc2cncc(N3CCc4c(cc(Cn5ccnc5)cc4-c4cn(C)nc4C(F)(F)F)C3=O)c2c1, the C0 was 5480 ng/mL (male CD-1 mouse; plasma; intravenous; 3 mg/kg).
With CC(C)Oc1c(NC(=O)c2ccc(NC(=O)[C@H](CC(N)=O)NC(=O)c3ccc(NC(=O)c4ccc(C#N)cc4)cc3)cc2)ccc(C(=O)Nc2ccc(C(=O)O)cc2)c1O the CL/F was 163 mL/min/kg (male CD-1 mouse; plasma; subcutaneous; 5 mg/kg; single dose).
COc1ccc2c(c1OCc1ccccc1)C[C@@H](C(=O)O)N(C(=O)C(c1ccccc1)c1ccccc1)C2 gave a Cmax of 2710 ng/mL (male beagle dog; plasma; oral; 3 mg/kg).
